Assay outcomes as filed in PubChem BioAssay.
Only some compounds are listed: those with a hit (about 1.2% of all), similar ones and a draw of the others.
HKDC1 inh: inhibitors of human hexokinase HKDC1; recombinant HKDC1, G6PDH/diaphorase resazurin coupled fluorescence; inhibition, % at 20 µM; hit rate 0.16% among 340,000; AID 493160;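 active = inhibition above about 35% when tested at 20 µM, limit read from the data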;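 also: plate controls were DMSO wells with enzyme for no effect and DMSO wells lacking enzyme for full effect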
Target sequence (Q2TB90 whole entry, looked up): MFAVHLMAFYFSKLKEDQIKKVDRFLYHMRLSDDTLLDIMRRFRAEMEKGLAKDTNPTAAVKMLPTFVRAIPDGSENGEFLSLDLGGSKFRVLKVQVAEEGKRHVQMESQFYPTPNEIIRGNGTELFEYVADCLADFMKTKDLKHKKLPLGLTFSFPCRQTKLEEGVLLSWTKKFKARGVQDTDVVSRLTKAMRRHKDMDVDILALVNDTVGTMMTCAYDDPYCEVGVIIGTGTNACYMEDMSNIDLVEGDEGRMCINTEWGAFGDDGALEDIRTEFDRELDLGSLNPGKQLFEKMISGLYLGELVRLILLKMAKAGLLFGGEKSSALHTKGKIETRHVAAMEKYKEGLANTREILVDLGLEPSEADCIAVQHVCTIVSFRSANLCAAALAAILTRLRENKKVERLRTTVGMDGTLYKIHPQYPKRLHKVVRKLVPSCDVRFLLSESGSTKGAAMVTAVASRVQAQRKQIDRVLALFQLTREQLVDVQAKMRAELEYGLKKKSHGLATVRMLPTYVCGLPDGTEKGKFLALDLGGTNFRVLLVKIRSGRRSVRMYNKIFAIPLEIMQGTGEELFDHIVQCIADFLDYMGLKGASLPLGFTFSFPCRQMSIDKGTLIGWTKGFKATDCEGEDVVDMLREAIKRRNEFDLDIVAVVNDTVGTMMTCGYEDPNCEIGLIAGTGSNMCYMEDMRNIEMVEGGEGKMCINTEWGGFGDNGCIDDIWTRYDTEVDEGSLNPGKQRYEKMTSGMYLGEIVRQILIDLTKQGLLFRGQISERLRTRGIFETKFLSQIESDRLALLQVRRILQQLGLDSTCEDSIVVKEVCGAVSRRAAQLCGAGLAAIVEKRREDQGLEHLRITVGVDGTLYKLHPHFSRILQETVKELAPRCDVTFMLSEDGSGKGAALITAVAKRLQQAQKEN
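Assay system: in-house recombinant HK5 (HKDC1) enzyme. Input: HKDC1 at 5 µg/mL. Medium: Tris pH 8.0 buffer with MgCl2, Tween-20, BSA, BME. Dosing: single 20 µM dose. Schedule: 90 min reaction incubation at room temperature, dark. Signal: resazurin-to-resorufin fluorescence via G6PDH and diaphorase coupling, 525/613 nm. Controls: DMSO-enzyme wells negative, buffer-substituted wells positive.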
G6PDH counter: inhibits Leuconostoc G6PDH, flagging false hits in G6PDH-based assays; Purified L. mesenteroides G6PDH, diaphorase/resazurin coupled fluorescence, 45 min; inhibition, % at 5 µM; hit rate 0.12% among 200,000; in the data active = inhibition above about 50%
Tb hexokinase: blocks Trypanosoma brucei hexokinase 1 activity | inhibition, % at 10 µM | hit rate 0.11% among 220,000 | AID 1430 | recombinant TbHK1, G6PDH-coupled NADH A340;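 active = inhibition of 50% or more in the single-dose primary screen; inactive = inhibition below 50%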
PfG6PD inh: PfG6PD (Plasmodium falciparum) enzyme inhibition | PfGluPho enzyme, NADPH resazurin-diaphorase fluorescence | inhibition, % at 20 µM | hit rate 0.78% among 350,000;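 active = inhibition reaching at least a set limit at 20 µM in the primary screen, cut at about 59% in these data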;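 also: 0% = DMSO wells with substrate and 100% = DMSO wells lacking glucose-6-phosphate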
Diaphorase inh: inhibits diaphorase or chemically oxidizes, flagging diaphorase assay artifacts; diaphorase resazurin-to-resorufin fluorescence, NADH, 16 min; bacterial (C. kluyveri) enzyme, not human; inhibition, % at 20 µM; hit rate 0.69% among 190,000; AID 1217;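 active = primary screen inhibition at 20 µM above a set limit, cut at about 50% in these data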;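 also: plate controls were DMSO with full reaction for no effect and wells lacking NADH for full effect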
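Benchmarks: positive control wells lacking NADH, neutral wells with DMSO only. System: bacterial diaphorase enzyme (C. kluyveri). Input: 0.14 U/mL diaphorase, enzyme working solution. Detection: resorufin fluorescence, excitation 544 nm, emission 590 nm. Times: 16-min room-temperature incubation before reading.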
PfG6PD confirm: PfG6PD inhibition, single-dose confirmed. shares compounds with PfG6PD inh. recombinant PfGluPho, NADPH-diaphorase-resazurin fluorescence. inhibition, % at 20 µM. hit rate 34% among 2,400;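 active = inhibition of at least 50% at 20 µM in any single replicate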;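 also: 0% = DMSO with substrate and 100% = DMSO lacking glucose-6-phosphate substrate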
Diaphorase 10uM: diaphorase inhibition or oxidation at 10 uM NADPH. shares compounds with PfG6PD inh. diaphorase-coupled resazurin reduction, fluorescence, NADPH 10 uM. inhibition, % at 20 µM. hit rate 39% among 820;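 active = average inhibition reaching 50% or more with the compound at 20 µM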;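 also: resorufin red fluorescence formed as diaphorase reduces resazurin using NADPH; 0% = DMSO with enzyme and 100% = DMSO without enzyme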
Diaph ctr 30uM: inhibits diaphorase or oxidizes, flagging false PfG6PD hits. hit rate 29% among 820. shares compounds with PfG6PD inh. inhibition, % at 20 µM. Diaphorase/resazurin coupled assay, resorufin fluorescence, 30 uM NADPH;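 active = inhibition averaging 50% or more, tested at 20 µM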;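 also: 0% = DMSO with enzyme and 100% = DMSO wells lacking diaphorase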
The depositor's hits bear a star; / = no result given.

SMILES	HKDC1 inh	G6PDH counter	Tb hexokinase	PfG6PD inh	Diaphorase inh	PfG6PD confirm	others
O=C1C(Cl)=CC(=Nc2ccc(O)cc2)C=C1Cl	13.5	/	/	115.7*	/	110.6*	Diaphorase 10uM=93.3*;Diaph ctr 30uM=81.5*
CCC1(C2=NCCN2)Cc2ccccc2O1 (stereo not given)	-1.0	/	/	12.6	/	/
Cc1ccc(-c2nc(N3CCOCC3)s[n+]2-c2ccccc2)cc1	-13.7	-1.1	9.3	59.8*	11.8	77.3*	Diaphorase 10uM=-33.0;Diaph ctr 30uM=-24.9
COc1ccccc1N1C(=O)NC(=O)/C(=C\c2cnn(-c3ccccc3)c2)C1=O	1.2	5.7	9.3	10.7	17.3	/
CCOP(=S)(OCC)Oc1cc(C)oc(=O)c1Cl	-5.8	/	-0.7	62.6*	/	17.0
O=S(=O)(c1cccc2ccccc12)N1Cc2ccccc2-n2nncc2C1	/	/	/	-8.7	/	/
Cc1cccc(N=C2c3cc([N+](=O)[O-])ccc3-c3c2cc([N+](=O)[O-])cc3[N+](=O)[O-])c1	27.5	/	/	74.2*	/	17.9
Cc1ccc(/C=C2\C(=O)NC(=S)N(c3ccccc3F)C2=O)s1	16.2	-1.3	-1.0	66.0*	14.2	55.9*	Diaphorase 10uM=-27.6;Diaph ctr 30uM=-18.8
COC(=O)C1=C(c2ccccc2OCc2ccccc2)C[C@@H]2CC[C@H]1N2C(=O)NCCCOC(C)C	1.1	/	/	-8.1	/	/
CC(=O)OC1N=C(c2ccc(Cl)cc2)c2cc(Br)ccc2NC1=O (stereo not given)	6.5	-1.4	0.6	77.8*	14.9	46.7
COC(=O)C12OCC34C(CC5C(C)=C(O)C(=O)CC5(C)C3C(O)C1O)OC(=O)C(OC(=O)/C=C(\C)C(C)C)C24 (stereo not given)	1.3	/	/	11.0	/	/
CC(=O)OC1N=C(c2ccccc2)c2cc(Br)ccc2NC1=O (stereo not given)	1.1	5.7	-3.8	-5.1	5.5	/
CS(=O)(=O)c1ccc(C2=C(CNC(=O)c3nccs3)[C@H]3CC[C@@H](C2)N3CCOc2ccccc2)cc1	/	/	/	0.1	/	/
CCOP(=S)(OCC)Oc1ccc2c(C)c(Cl)c(=O)oc2c1	-6.9	/	/	15.3	/	/
CCOc1cccc(N2C(=O)/C(=C/c3ccco3)C(=O)NC2=S)c1	11.2	/	/	-8.7	/	/
